Source: PubChem (several laboratories)
A selection: hits, their analogues and other compounds. The true share with any hit is near 12%.
RAM inhibit: inhibitors of the yeast RAM network | S. cerevisiae dse1pr::URA3 reporter, 5-FOA growth OD615, 2 d; analog-sensitive cbk1-as2 kinase mutant strain | inhibition, % at 50 µM | 190,000 compounds, 1.8% hits | AID 868;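 active means inhibition above a set limit, 3 SD over mean compound inhibition, cut at about 8.4% in these data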;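 further: 0% = DMSO-only wells with no growth and 100% = 10 µM 1-NA-PP1 full growth; inhibition rescues growth on 5-FOA so higher OD means more RAM inhibition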
ABCG2 inh: inhibitors of human ABCG2 transporter, ABCB1 counter-screen | inhibition, % at 6.6 µM | Q9UNQ0 | IgMXP3 cells, JC-1 efflux, flow cytometry | AID 1325 | 190,000 compounds, 0.1% hits;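 active means inhibition above 80%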;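 further: 0% = DMSO and 100% = nicardipine control wells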
Target sequence (Q9UNQ0 whole entry, looked up): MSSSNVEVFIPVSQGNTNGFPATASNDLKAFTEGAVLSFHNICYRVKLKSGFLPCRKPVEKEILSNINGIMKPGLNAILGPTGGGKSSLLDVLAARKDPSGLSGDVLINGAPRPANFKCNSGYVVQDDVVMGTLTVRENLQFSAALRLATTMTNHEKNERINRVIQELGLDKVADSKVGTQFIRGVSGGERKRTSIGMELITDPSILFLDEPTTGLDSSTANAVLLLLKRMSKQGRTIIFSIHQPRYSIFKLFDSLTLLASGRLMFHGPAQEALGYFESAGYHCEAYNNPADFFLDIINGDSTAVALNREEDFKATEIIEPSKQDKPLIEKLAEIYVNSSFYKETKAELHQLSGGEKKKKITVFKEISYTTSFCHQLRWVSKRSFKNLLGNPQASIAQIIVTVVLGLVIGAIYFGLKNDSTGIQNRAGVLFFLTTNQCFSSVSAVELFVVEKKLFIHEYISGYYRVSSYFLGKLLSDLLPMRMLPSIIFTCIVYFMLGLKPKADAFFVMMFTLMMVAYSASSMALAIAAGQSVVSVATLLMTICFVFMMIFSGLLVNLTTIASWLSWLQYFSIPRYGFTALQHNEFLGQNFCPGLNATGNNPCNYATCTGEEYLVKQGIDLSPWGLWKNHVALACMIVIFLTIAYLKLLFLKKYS
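Incubation: cells with compound and JC-1, 10 min at 25 °C, rotating, no wash / Test system: IgMXP3 (ABCG2) plus far-red-tagged CCRF-Adr (ABCB1) cells / Compound dosing: one concentration, 6.6 µM final / Also added: JC-1 fluorescent substrate / Evaluation: efflux inhibition in percent versus controls / Detection: flow cytometry, 530 nm JC-1 signal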
ABCB1 inh: inhibitors of human ABCB1 transporter, ABCG2 counter-screen | P08183 | CCRF-Adr cells, JC-1 efflux, flow cytometry | inhibition, % at 6.6 µM | 190,000 compounds, 0.067% hits; in the data active means inhibition above about 40%;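 further: 0% = vehicle and 100% = reference inhibitor; higher value means more JC-1 retained so stronger ABCB1 efflux block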
L major viab: inhibitors of Leishmania major promastigote growth | inhibition, % at 10 µM | Leishmania major promastigotes, resazurin fluorescence viability | 200,000 compounds, 9% hits; in the data active means inhibition above about 50%;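 further: promastigotes grown with compound for 44 hours at 28 °C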
WT yeast gro inh: growth inhibition of WT yeast, mitochondrial fusion screen. 190,000 compounds, 2.1% hits. mitochondrial fusion phenotypic screen, WT strain. inhibition, % at 10 µM. AID 1362; in the data active means inhibition above about 58%; tested in S. cerevisiae
The depositor's hits bear a star; . = no result shown.

SMILES	RAM inhibit	ABCG2 inh	ABCB1 inh	L major viab	WT yeast gro inh
O=C(NC(=S)N1CCCCC1)c1cccs1	0	-3	0	55*	-3
Cc1nn(C(C)C(=O)N2CCc3ccccc32)c(C)c1[N+](=O)[O-] (stereo not given)	4	2	1	-2	-7
COc1ccc(Nc2nc(N/N=C/c3ccc(N(C)C)cc3)nc(C)c2[N+](=O)[O-])cc1	10.0*	-6	0	-9	-4
COCc1nc2ccccc2n1Cc1ccccc1C	1	-2	0	14	7
O=C(O)CCCNC(=O)c1ccccn1	1	6	1	-3	-5
O=C1CCCC(=O)N1c1ccc(NCCOCCO)c([N+](=O)[O-])c1	2	5	1	3	2
CCN1CCN(CCCN(Cc2ccco2)C(=S)Nc2ccc(Cl)c(C)c2)CC1	2	3	1	44	16
O=C(NC(=S)Nc1cccc(Cl)c1N1CCCCC1)c1cccs1	9.4*	1	0	26	44
CCN(CC)S(=O)(=O)c1cc(C(=O)Nc2cccnc2Cl)ccc1Cl	1	6	1	0	-14
O=C(CCN1CCN(CCO)CC1)Nc1ccc(OCc2ccccc2)cc1	-1	-3	0	61*	-17
CCOC(=O)COc1ccc(Br)cc1C1NC(=O)NC(C)=C1C(=O)NCc1ccccc1 (stereo not given)	0	1	0	-2	2
CN1CCN(CC(O)COCCOc2ccc(Br)cc2)CC1 (stereo not given)	1	3	0	-8	-14
COc1ccc(CCNc2oc(COc3ccc(Br)cc3)nc2C#N)cc1OC	10.0*	6	1	3	22
COCCn1c(C)cc(C(=O)COC(=O)c2c(C)nn(Cc3ccccc3)c2C)c1C	0	8	1	16	16
COc1ccc(-n2cc(-c3ccccc3)c3c(N4CC(C)OC(C)C4)ncnc32)cc1 (stereo not given)	2	-1	0	45	68*
CC1CC(C)CN(c2ncnc3c2cnn3-c2ccc(Cl)cc2)C1 (stereo not given)	6	1	0	-4	62*
O=Cc1ccccc1OCCOc1ccc([N+](=O)[O-])cc1	0	21	1	52*	29
COc1ccc(CN2CCNC(=O)C2CC(=O)N(C)Cc2nccn2C)cc1OC (stereo not given)	0	-1	0	0	8
COC(=O)c1cn(NC(=O)c2ccccc2[N+](=O)[O-])c(=O)c2ccccc12	2	1	0	-7	-9
O=C(NCCN1CCOCC1)c1csc2c1CCCCC2	0	0	0	-1	-7
CN(CCc1ccccn1)C(=O)CCC1CCCN(C(=O)c2ccc3c(c2)OCCO3)C1 (stereo not given)	1	0	0	-2	9
COc1ccc(-n2ncc3c(N4CCN(Cc5ccccc5)CC4)ncnc32)cc1	2	36	1	67*	48
Cc1cc(OCCCn2ccnc2)cc(C(C)C)c1	0	6	1	78*	38
Cc1nn(Cc2ccccc2)c(C)c1C(=O)OCC(=O)c1cc(C)n(C2CC2)c1C	9.1*	6	2	14	13
COC(=O)c1ccc(COc2ccccc2/C=C(\C#N)C(=O)Nc2c(C)cc(C)cc2C)cc1	3	34	8	100*	8
SMILES	RAM inhibit	ABCG2 inh	ABCB1 inh	L major viab	WT yeast gro inh
CC1CCc2c(C(=O)NCCN3CCOCC3)csc2C1 (stereo not given)	1	3	0	17	0
CCN1CCN(c2ncnc3c2cnn3-c2ccccc2)CC1	3	1	0	-3	16
COC(=O)C1=C(C)N(c2cccc(OC)c2)C(=O)/C1=C\c1ccco1	9.0*	5	0	2	2
Cc1ccc(Sc2ncnc3onc(C)c23)cc1	2	6	2	56*	49
CC1(C)Oc2ccc(C(=O)NN)cc2NC1=O	2	1	0	-4	3
COCc1nc2ccccc2n1Cc1cccc(C)c1	-1	0	0	-1	17
Cc1ccc(Cl)cc1NC(=O)COC(=O)C1CC1	1	12	2	-6	7
O=C(NC(=S)Nc1ccccc1N1CCCCC1)c1ccco1	1	7	0	4	73*
O=C(CC1N=C(Cc2ccccc2)NNC1=O)N/N=C/c1ccc([N+](=O)[O-])cc1 (stereo not given)	2	1	0	-8	3
Cc1ccc(NC(=S)N(CCCN2CCCC(C)C2)Cc2ccco2)cc1C (stereo not given)	0	1	1	96*	-3
COc1ccc(CCNc2oc(Cc3cccc4ccccc34)nc2C#N)cc1OC	6	10	1	25	34
CCc1nnc(NC(=O)CSc2nnc(-c3ccccc3O)n2-c2ccc(C)cc2C)s1	8.5*	5	1	99*	25
CCC(C)c1ccc(OCCn2ccnc2)cc1 (stereo not given)	2	.	.	60*	71*
CCC1=NN2C(=N)/C(=C\c3ccc(OCc4cc(=O)n5nc(CC)sc5n4)c(OC)c3)C(=O)N=C2S1	3	-3	-1	-4	-6
CSc1nc(-c2ccco2)nn1C(=O)c1cccs1	4	1	0	-5	10
CCOC(=O)c1ccc(NC(=S)N(CCCN2CCCCCC2)Cc2ccco2)cc1	3	0	1	100*	9
CNC(=S)N/N=C(\C)c1ccc(C(C)(C)C)cc1	1	21	0	5	75*
CC1CCN(CC(O)COCCC23CC4CC(CC(C4)C2)C3)CC1 (stereo not given)	0	0	0	95*	43
CCc1nnc(NC(=O)CSc2nnc(COc3ccccc3)n2-c2ccc(C)cc2)s1	7	30	2	-2	-3
O=C(NC(=S)Nc1cccc(Cl)c1N1CCCCC1)c1ccco1	9.7*	1	0	38	9
CCOc1ccccc1N(C(=O)c1snc(C(N)=O)c1N)C(C(=O)NC1CCCC1)c1ccco1 (stereo not given)	3	6	3	76*	-6
O=C(N/N=C/c1cc(Br)cc(Br)c1O)c1ccncc1	-2	6	-1	96*	-20
COc1ccc(C2=NN(S(C)(=O)=O)C(c3cccs3)C2)cc1OC (stereo not given)	4	2	1	0	-16
CCOC(=O)Cc1ccc(NCc2ccc(Cl)cc2)cc1	0	2	1	100*	8
CCOCCCNC(=S)NCCCNc1nc2c(C)c(C)ccc2cc1C#N	5	6	1	21	74*
S=C(Nc1ccc(Cl)cc1)N(CCCN1CCOCC1)Cc1ccco1	0	11	0	96*	4
Cc1ccc(S(=O)(=O)/N=C(/c2ccccc2)N2CCOCC2)c(C)c1	-1	0	0	-3	-4
C=CCn1c(SCC(=O)N2CC(=O)Nc3ccccc32)nc2scc(-c3cccs3)c2c1=O	8	8	6	65*	-26
